# Screens from PubChem BioAssay.
# An excerpt weighted towards active compounds, which were near 1.8% of everything screened.
# UHRF1 binding: blocks human UHRF1 binding to methylated DNA; Q96T88; UHRF1 binding to methylated oligo, TR-FRET; inhibition, % at 4.4 µM; hit rate 0.75% among 370,000; AID 687016; in the data active means inhibition above about 21%;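 further: UHRF1 SRA domain binding a hemimethylated CpG hairpin DNA probe; 0% = median of test compound wells and 100% = reference inhibitor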
# MBD2 inh: MBD2-methylated oligo binding inhibition; Q9UBB5; TR-FRET, MBD2 binding to methylated oligonucleotide; inhibition, % at 4.4 µM; hit rate 0.31% among 370,000; AID 686964; in the data active means inhibition above about 13%
# NSD2 HMT inh: blocks human histone methyltransferase NSD2; NSD2 peptide methylation, AlphaScreen, 120 min; O96028; AID 743445; hit rate 0.54% among 310,000; inhibition, % at 12.5 µM; in the data active means inhibition above about 50%
# TDP2 absorb: blocks human TDP2 phosphodiesterase activity; inhibition, % at 12.8 µM; hit rate 0.34% among 370,000; O95551; recombinant TDP2, T5PNP hydrolysis, p-nitrophenol absorbance 415 nm; AID 720702;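 active means inhibition above the mean of all tested compounds plus 3 SD, set per campaign, cut at about 25% in these data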;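 further: 0% = DMSO with enzyme and 100% = buffer with substrate but no TDP2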
#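 System – recombinant human TDP2 · Quantity – TDP2 enzyme at 120 nM final · Doses – single concentration, 12.8 µM nominal, with 1% DMSO · Incubation – 2 h at 37 °C · Measured by – epi absorbance of p-nitrophenol freed from T5PNP by hydrolysis · Read-out – % inhibition relative to enzyme-containing and enzyme-free wells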
# CASP6 VEID inh: caspase-6 (human) enzyme inhibition. P55212. purified caspase-6, Z-VEID-R110 cleavage fluorescence. inhibition, % at 12.5 µM. hit rate 0.53% among 350,000. AID 686996;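 active means mean inhibition across replicates at least about 35%, with every replicate also reaching that limit, limit read from the data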;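 further: 0% = median of neutral control wells and 100% = no fluorescence left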
# Target sequence (P55212 24-179 limits assumed): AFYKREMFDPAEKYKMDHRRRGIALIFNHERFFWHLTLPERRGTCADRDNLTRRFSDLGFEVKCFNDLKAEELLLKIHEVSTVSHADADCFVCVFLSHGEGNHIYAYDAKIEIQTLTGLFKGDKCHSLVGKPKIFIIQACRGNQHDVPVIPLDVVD
# Target sequence (P55212 194-293 limits assumed): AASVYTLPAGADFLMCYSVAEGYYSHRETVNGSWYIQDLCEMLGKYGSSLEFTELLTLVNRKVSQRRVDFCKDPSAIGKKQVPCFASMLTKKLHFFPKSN
# LEDGF integ inh: blocks HIV-1 LEDGF/p75-dependent DNA integration. hit rate 0.64% among 370,000. AID 743269. TR-FRET IN-LEDGF/p75 DNA integration, Eu/Cy5. inhibition, % at 3.7 µM;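 active means inhibition above the screen-wide mean plus 3 SD, cut at about 13% in these data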;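 further: signal is the Cy5 over europium emission ratio at 671 and 618 nm; 0% = plate median of compound wells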
# * hit, by the source's call; / = not tested or not shown.
SMILES,UHRF1 binding,MBD2 inh,NSD2 HMT inh,TDP2 absorb,CASP6 VEID inh,LEDGF integ inh
O=C(CNC(=O)c1ccc(Cl)cc1)OCc1nc2ccccc2s1,25*,4,-4,3,2,-1
COc1ccc2c3c(n(C)c2c1)[C@@H](CO)N(Cc1ccccc1F)CC31CN(C(C)=O)C1,/,/,/,/,1,/
Cc1ccccc1S(=O)(=O)N1[C@@H](C#N)[C@H](c2ccc(-c3ccccc3)cc2)[C@@H]1CO,/,/,/,/,1,/
CC(=O)c1ccc(OCc2cn(CC(=O)c3ccc(O)cc3)nn2)c(C)c1,23*,11,/,4,8,3
CCCN(CCC)CCNC(=O)c1cc2c(-c3ccc(Cl)cc3)nn(C)c2s1,-7,12,3,1,-12,-2
NS(=O)(=O)c1ccc(NC(=O)C2Cc3ccccc3CN2C(=O)c2ccco2)cc1 (stereo not drawn),6,-3,7,3,45*,5
CNC[C@@H]1Oc2ccc(NC(=O)CCN3CCOCC3)cc2C(=O)N([C@@H](C)CO)C[C@H]1C,/,/,/,/,-2,/
COc1cccc(C#Cc2cnc3c(c2)C(=O)N([C@@H](C)CO)C[C@H](C)[C@H](CN(C)C(=O)C2CC2)O3)c1,/,/,/,/,1,/
O=C(COc1cccnc1[N+](=O)[O-])NC1CCS(=O)(=O)C1 (stereo not drawn),26*,8,-4,-6,/,3
CN1c2ccc(C#Cc3cccnc3)cc2[C@H]2[C@H](CCN2C(=O)C2CCCC2)[C@H]1CO,/,/,/,/,2,/
O=C(Cn1cnc2sc(-c3ccccc3)cc2c1=O)NCc1ccco1,50*,10,1,8,/,11
CC(=O)NC[C@H]1[C@@H](c2ccc(C#CC(C)C)cc2)[C@@H](CO)N1C(=O)C1CC1,/,/,/,/,0,/
CC1CCc2c(sc(NC(=O)/C=C/c3cccs3)c2C(=O)O)C1 (stereo not drawn),-2,-2,5,-7,24,31*
CCNC(=O)C[C@H]1C=C[C@@H](NC(=O)C2CCOCC2)[C@@H](CO)O1,/,/,/,/,2,/
O=C(O)c1cc(N/N=C/c2ccc(N3CCOCC3)s2)ccc1Cl,93*,43*,/,15,18,68*
Cc1ccc(S(=O)(=O)N2CCCCC2)cc1NC(=O)c1cc(F)c(F)c(F)c1F,22*,10,-1,5,-1,2
O=C(c1ccccc1F)N1CC2(C1)[C@H](c1ccccc1)[C@@H](CO)N2CC1CCOCC1,/,/,/,/,-1,/
N[C@@H](Cc1cc(I)c(O)c(I)c1)C(=O)O,9,-2,/,-6,44*,7
CCOC(=O)c1ccccc1NC(=O)COC(=O)C1CCN(S(=O)(=O)c2ccccc2C(=O)OC)CC1,2,0,-3,-7,60*,-1
Cc1cc(C)c(-c2cc(NC(=O)COC(=O)c3ccc(C#N)cc3)n(-c3ccccc3)n2)cc1C,15,-4,-1,-2,-4,-3
CO[C@H]1CN(C)C(=O)c2cc(NC(C)=O)ccc2OC[C@@H](C)N(C(=O)C2CC2)C[C@@H]1C,/,/,/,/,-1,/
Cc1cc(Br)ccc1OCCCCNCCO,3,2,6,5,/,1
O=C1CCC/C=C\C[C@@H](CC(=O)N(CCO)Cc2ccccc2)C(=O)N[C@H](c2ccccc2)CO1,22*,5,/,8,-3,2
O=C(CCc1ccco1)CCc1ccco1,14,6,-2,5,76*,1
COc1ccc(NC(=O)N(C)C[C@H]2OCCCC[C@H](C)Oc3ccc(NC(=O)c4ccccc4)cc3C(=O)N([C@H](C)CO)C[C@@H]2C)cc1,/,/,/,/,1,/
SMILES,UHRF1 binding,MBD2 inh,NSD2 HMT inh,TDP2 absorb,CASP6 VEID inh,LEDGF integ inh
CCOC(=O)C1(CC/C(C)=N\NC(N)=O)CC(C)OC1=O (stereo not drawn),21*,6,3,-16,/,1
COC(=O)[C@]12C[C@H](CC(=O)NCC3CCCCC3)C(=O)N(Cc3ccco3)C1=C[C@H](C(C)(C)C)O[C@@H]2C,1,1,/,-4,/,-1
COc1cc(/C=N/Nc2ccc(C(=O)O)cc2)ccc1O,15,4,/,5,39*,-3
Cc1cnc(C(=O)OCC(=O)NC2CCCCCC2)cn1,22*,1,3,3,2,-1
Nc1c(N)c2ccccc2oc1=O,-1,6,1,-7,/,-2
COC(CNC(=O)c1cccnc1)OC,0,0,1,-3,0,3
CC(C)(C)CC(C)(C)NCC(=O)Nc1c2c(nc3ccccc13)CCC2,27*,4,-2,12,2,-1
CC(=O)N1CCOc2ccc(S(=O)(=O)NCCc3ccc(S(N)(=O)=O)cc3)cc21,-3,-6,2,-2,-2,3
COCC(=O)N1CC2(CN(Cc3ccc(OC)cc3)C2)c2c([nH]c3cc(OC)ccc23)[C@@H]1CO,/,/,/,/,4,/
O=C(C1CC1)N1CC(=O)N2[C@H](CO)[C@@H](c3ccc(Br)cc3)[C@H]2C1,/,/,/,/,3,/
O=C(Nc1ccc(-c2nc3ncccc3o2)cc1)c1ccc([N+](=O)[O-])o1,40*,-2,1,12,0,5
C[C@H]1CN([C@@H](C)CO)C(=O)c2cccc(NS(=O)(=O)c3cn(C)cn3)c2O[C@@H]1CN(C)C(=O)Nc1ccccc1,/,/,/,/,2,/
COc1ccccc1S(=O)(=O)N[C@H]1CC[C@@H](CC(=O)NCc2cccc(F)c2)O[C@@H]1CO,/,/,/,/,-1,/
COc1ccc(O)c(/C=N/N2CCOCC2)c1,2,0,-3,-6,-2,-5
CC(C)NC(=O)Nc1ccc2c(c1)CC(=O)N([C@H](C)CO)C[C@H](C)[C@H](CN(C)C)O2,/,/,/,/,-3,/
COc1ccc(S(=O)(=O)N=Nc2c(O)[nH]c3ccccc23)cc1,46*,13*,/,3,26,10
Cc1ccc(-c2nn(-c3ccccc3)cc2C=C2SC(=S)N(CCS(=O)(=O)O)C2=O)cc1,-2,-1,/,-2,78*,0
Nc1nc(-c2ccccc2)[nH]c(=O)c1N=O,-2,-9,-6,-5,49*,-3
Cc1cccc(CSC2=NCCN2C(=O)c2ccc(Br)o2)c1,46*,-5,/,6,-1,2
COc1ccc2c3c(n(C)c2c1)[C@@H](CO)N(C(=O)CC1CC1)CC31CCN(C(=O)C2CC2)CC1,/,/,/,/,-2,/
CCCCNS(=O)(=O)c1cc(-c2nn(C)c(=O)c3ccccc23)ccc1C,1,3,-2,14,36*,1
CO[C@H]1CN(C)C(=O)c2ccc(NC(=O)C3CC3)cc2OC[C@@H](C)N(C(=O)c2ccccc2F)C[C@@H]1C,/,/,/,/,3,/
Cc1ccc(NC(=O)c2ccc([N+](=O)[O-])o2)cc1S(=O)(=O)N1CCOCC1,0,-1,10,-8,41*,5
